From ChEMBL document CHEMBL1127799, “Derivatives of a novel cyclopeptolide. 1. Synthesis, antifungal activity, and structure-activity relationships” (1994)
In brackets after ≈: the same amount, converted by molar mass. Each block holds one compound with its values, some of them ahead of it.

Key:
Format in all cases: functional
Candida tropicalis [1] = assay: Tested for minimum inhibitory concentration against Candida tropicalis 43 at pH of 4.5.
Outline: (§1)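 Broth microdilution in malt extract broth, initial pH 4.5 or 6.5, with 1×10^3 CFU per 0.2 mL well of thawed stored cultures. Compound stocks were made in 5% DMSO/0.2% Tween 80 and diluted to final 0.05–100 μg/mL. Plates were incubated 48 h at 30 °C and read macroscopically. MIC was the lowest concentration with no detectable growth. Vehicle-only wells served as controls.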

[2] = system: Meyerozyma guilliermondii; assay: Tested for minimum inhibitory concentration against Candida guilliermondii 80 at pH of 4.5.; outline: as §1
Pichia kudriavzevii [3] = assay: Tested for minimum inhibitory concentration against Candida krusei 132 at pH of 6.5.; outline: as §1
Candida tropicalis [4] = assay: Tested for minimum inhibitory concentration against Candida tropicalis 43 at pH of 6.5.; outline: as §1
Pichia kudriavzevii [5] = assay: Tested for minimum inhibitory concentration against Candida krusei 132 at pH of 4.5.; outline: as §1
Candida albicans [6] = assay: Tested for minimum inhibitory concentration against Candida albicans 124 at pH of 4.5.; outline: as §1
Candida albicans [7] = assay: Tested for minimum inhibitory concentration against Candida albicans 124 at pH of 6.5.; outline: as §1
[8] = system: Meyerozyma guilliermondii; assay: Tested for minimum inhibitory concentration against Candida guilliermondii 80 at pH of 6.5.; outline: as §1
Mus musculus [9] = organism: Mus musculus; assay: Tested for efficacy of compound in experimental vaginal candidosis (mouse) after oral treatment at dosage of 4 x150 mg kg e-1
Outline: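 Vaginal candidiasis in hormonally conditioned female NMRI mice (18–20 g), 10 per group, inoculated intravaginally with 50 μL Sabouraud's glucose broth containing 3.5×10^4 CFU C. albicans no. 124. Dosed four times per gavage, 2 h before and 2, 18 and 24 h after infection. Vaginal swabs plated on Sabouraud's glucose agar with streptomycin (0.1 mg/mL), 48 h at 37 °C. Cure = failed reisolation.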

Mus musculus [10] = organism: Mus musculus; assay: Tested for efficacy of compound in experimental systemic candidosis (mouse) after oral treatment at dosage of 8 *200 mg kg e-1
Outline: (§2)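 Systemic candidiasis: female NMRI mice (18–20 g), 10 per group, infected by intravenous injection of 10⁶ CFU C. albicans no. 124 via lateral tail vein. Oral dosing twice daily on 4 consecutive days, starting 2 h before inoculation. Efficacy taken as survival rate up to day 9 after infection.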

Candida albicans [11] = assay: Tested for minimum subinhibitory concentration against Candida albicans 26 (Candida albicans) at pH 6.5.
Outline: (§3)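 Malt extract broth microdilution, initial pH 6.5, inoculum 1×10^3 CFU per 0.2 mL well. Compound diluted from 0.08% stock (5% DMSO/0.2% Tween 80) to final 0.05–100 μg/mL. Macroscopic reading after 48 h, 30 °C. MSIC = lowest concentration giving visible growth inhibition in at least two of three triplicates. Vehicle-only negative controls.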

Candida albicans [12] = assay: Tested for minimum inhibitory concentration against Candida albicans 26 (Candida albicans) at pH 6.5.
Outline: (§4)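 Broth microdilution in malt extract broth, initial pH 6.5, 1×10^3 CFU per 0.2 mL well, from liquid-nitrogen-stored Sabouraud cultures. Compound from 0.08% stock in 5% DMSO/0.2% Tween 80, final 0.05–100 μg/mL. Visual reading after 48 h at 30 °C. MIC = lowest concentration with no detectable growth. Vehicle-only negative controls.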

Candida albicans [13] = assay: Tested for minimum inhibitory concentration against Candida albicans 124 (Candida albicans) at pH 6.5.; outline: as §4
Candida albicans [14] = assay: Tested for minimum subinhibitory concentration against Candida albicans 124 (Candida albicans) at pH 6.5.; outline: as §3
Candida tropicalis [15] = assay: Tested for minimum subinhibitory concentration against Candida tropicalis 43 (C.t) at pH 6.5.; outline: as §3
Candida albicans [16] = assay: Tested for minimum subinhibitory concentration against Candida albicans 90 (Candida albicans) at pH 6.5.; outline: as §3
Pichia kudriavzevii [17] = assay: Tested for minimum inhibitory concentration against Candida krusei 132 (C.k) at pH 6.5.; outline: as §4
Candida albicans [18] = assay: Tested for minimum subinhibitory concentration against Candida albicans 9 (Candida albicans) at pH 6.5.; outline: as §3
Candida albicans [19] = assay: Tested for minimum subinhibitory concentration against Candida albicans 88 (Candida albicans) at pH 6.5.; outline: as §3
[20] = system: Meyerozyma guilliermondii; assay: Tested for minimum inhibitory concentration against Candida guilliermondii 80 (C.g) at pH 6.5.; outline: as §4
Candida albicans [21] = assay: Tested for minimum inhibitory concentration against Candida albicans 3 (Candida albicans) at pH 6.5.; outline: as §4
Candida albicans [22] = assay: Tested for minimum subinhibitory concentration against Candida albicans 3 (Candida albicans) at pH 6.5.; outline: as §3
Candida albicans [23] = assay: Tested for minimum inhibitory concentration against Candida albicans 90 (Candida albicans) at pH 6.5.; outline: as §4
[24] = system: Meyerozyma guilliermondii; assay: Tested for minimum subinhibitory concentration against Candida guilliermondii 80 (C.g) at pH 6.5.; outline: as §3
Candida tropicalis [25] = assay: Tested for minimum inhibitory concentration against Candida tropicalis 43 (C.t) at pH 6.5.; outline: as §4
Candida albicans [26] = assay: Tested for minimum inhibitory concentration against Candida albicans 4 (Candida albicans) at pH 6.5.; outline: as §4
Mus musculus [27] = organism: Mus musculus; assay: Tested for efficacy of compound in experimental systemic candidosis (mouse) after oral treatment at dosage of 8 *100 mg kg e-1; outline: as §2
Rattus norvegicus [28] = organism: Rattus norvegicus; assay: Tested for efficacy of compound in experimental vaginal candidosis (rat) after tropical treatment at dosage of 9x 0.1% drug concentration
Outline: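 Female Wistar rats (~150 g, hormonally conditioned, 10 per group) infected intravaginally with 3.5×10^4 CFU C. albicans no. 124 in 50 μL broth. Intravaginal gel, 0.2 mL, from 2 h post-inoculation, twice daily for 4 days (nine applications). Swabs plated one day after last treatment on Sabouraud's glucose agar with streptomycin, 48 h at 37 °C. Cure = no reisolation.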

Rattus norvegicus [29] = organism: Rattus norvegicus; assay: Tested for efficacy of compound in experimental vaginal candidosis (rat) after oral treatment at dosage of 2x 300 mg kg e-1
Outline: (§5)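 Hormonally conditioned female Wistar rats (~150 g), 10 per group, given intravaginal C. albicans no. 124, 3.5×10^4 CFU in 50 μL Sabouraud's glucose broth. Oral dosing twice, 2 h before and 18 h after infection. Vaginal swabs plated on Sabouraud's glucose agar with streptomycin (0.1 mg/mL), 48 h at 37 °C. Cured when C. albicans not reisolated.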

Rattus norvegicus [30] = organism: Rattus norvegicus; assay: Tested for efficacy of compound in experimental vaginal candidosis (rat) after oral treatment at dosage of 2x 150 mg kg e-1; outline: as §5
Pichia kudriavzevii [31] = assay: Tested for minimum subinhibitory concentration against Candida krusei 132 (C.k) at pH 6.5.; outline: as §3
Candida albicans [32] = assay: Tested for minimum inhibitory concentration against Candida albicans 88 (Candida albicans) at pH 6.5.; outline: as §4
Candida albicans [33] = assay: Tested for minimum inhibitory concentration against Candida albicans 9 (Candida albicans) at pH 6.5.; outline: as §4
Candida albicans [34] = assay: Tested for minimum subinhibitory concentration against Candida albicans 4 (Candida albicans) at pH 6.5.; outline: as §3
Candida tropicalis [35] = assay: Tested for minimum inhibitory concentration against Candida tropicalis 43 (C.t) at pH of 6.5.; outline: as §1
Pichia kudriavzevii [36] = assay: Tested for minimum inhibitory concentration against Candida krusei 132 (C.k) at pH of 4.5.; outline: as §1
[37] = system: Meyerozyma guilliermondii; assay: Tested for minimum inhibitory concentration against Candida guilliermondii 80 (C.g) at pH of 4.5.; outline: as §1
Pichia kudriavzevii [38] = assay: Tested for minimum inhibitory concentration against Candida krusei 132 (C.k) at pH of 6.5.; outline: as §1
Candida tropicalis [39] = assay: Tested for minimum inhibitory concentration against Candida tropicalis 43 (C.t) at pH of 4.5.; outline: as §1
Candida albicans [40] = assay: Tested for minimum inhibitory concentration against Candida albicans 124 (Candida albicans) at pH of 4.5.; outline: as §1
[41] = system: Meyerozyma guilliermondii; assay: Tested for minimum inhibitory concentration against Candida guilliermondii 80 (C.g) at pH of 6.5.; outline: as §1
Candida albicans [42] = assay: tested for minimum inhibitory concentration against Candida albicans 124 (Candida albicans) at pH of 6.5.; outline: as §1
Candida albicans [43] = assay: Tested for minimum inhibitory concentration against Candida albicans 124 (Candida albicans) at pH of 6.5.; outline: as §1

- MIC (Candida tropicalis [35]): > 100 µg/mL
- MIC (Pichia kudriavzevii [36]): > 100 µg/mL
- MIC [37]: > 100 µg/mL
- MIC (Pichia kudriavzevii [38]): > 100 µg/mL
- MIC (Candida tropicalis [39]): > 100 µg/mL
- MIC (Candida albicans [40]): > 100 µg/mL
- MIC [41]: > 100 µg/mL
- MIC (Candida albicans [42]): > 100 µg/mL
SMILES: C=CCOC(=O)C[C@H]1C(=O)N(C)[C@@H]([C@@H](C)CC)C(=O)N(C)[C@@H]([C@H](C)CC)C(=O)NCC(=O)N(C)[C@@H](C(C)C)C(=O)N[C@@H](Cc2ccc(OCC=C)cc2)C(=O)O[C@H](C)C(=O)N2CCCC[C@H]2C(=O)N(C)[C@@H](C(C)C)C(=O)N[C@@H](C(C)C)C(=O)N1C

- MIC (Candida tropicalis [35]): > 100 µg/mL
- MIC (Pichia kudriavzevii [36]): > 100 µg/mL
- MIC [37]: > 100 µg/mL
- MIC (Pichia kudriavzevii [38]): > 100 µg/mL
- MIC (Candida tropicalis [39]): > 100 µg/mL
- MIC (Candida albicans [40]): > 100 µg/mL
- MIC [41]: > 100 µg/mL
- MIC (Candida albicans [43]): > 100 µg/mL
SMILES: CC[C@@H](C)[C@H]1C(=O)NCC(=O)N(C)[C@@H](C(C)C)C(=O)N[C@@H](Cc2ccc(OC)cc2)C(=O)O[C@H](C)C(=O)N2CCCC[C@H]2C(=O)N(C)[C@@H](C(C)C)C(=O)N[C@@H](C(C)C)C(=O)N(C)[C@@H](CC(=O)NCCN(C)C)C(=O)N(C)[C@@H]([C@@H](C)CC)C(=O)N1C

- MIC (Candida tropicalis [35]): 100 µg/mL (≈ 86.8 µM)
- MIC (Pichia kudriavzevii [36]): 100 µg/mL (≈ 86.8 µM)
- MIC [37]: 100 µg/mL (≈ 86.8 µM)
- MIC (Pichia kudriavzevii [38]): > 100 µg/mL
- MIC (Candida tropicalis [39]): 100 µg/mL (≈ 86.8 µM)
- MIC (Candida albicans [40]): 3.13 µg/mL (≈ 2.72 µM)
- MIC [41]: 100 µg/mL (≈ 86.8 µM)
- MIC (Candida albicans [43]): 6.25 µg/mL (≈ 5.42 µM)
SMILES: C=CCOc1ccc(C[C@@H]2NC(=O)[C@H](C(C)C)N(C)C(=O)CNC(=O)[C@H]([C@H](C)CC)N(C)C(=O)[C@H]([C@@H](C)CC)N(C)C(=O)[C@H](CC(=O)O)N(C)C(=O)[C@H](C(C)C)NC(=O)[C@H](C(C)C)N(C)C(=O)[C@@H]3CCCCN3C(=O)[C@@H](C)OC2=O)cc1

The remaining lines, values behind:

SMILES: CC[C@@H](C)[C@H]1C(=O)NCC(=O)N(C)[C@@H](C(C)C)C(=O)N[C@@H](Cc2ccc(OC/C=C(\C)CCC=C(C)C)cc2)C(=O)O[C@H](C)C(=O)N2CCCC[C@H]2C(=O)N(C)[C@@H](C(C)C)C(=O)N[C@@H](C(C)C)C(=O)N(C)[C@@H](CC(=O)O)C(=O)N(C)[C@@H]([C@@H](C)CC)C(=O)N1C
- MIC (Candida tropicalis [1]): > 100 µg/mL
- MIC [2]: > 100 µg/mL
- MIC (Pichia kudriavzevii [3]): > 100 µg/mL
- MIC (Candida tropicalis [4]): > 100 µg/mL
- MIC (Pichia kudriavzevii [5]): > 100 µg/mL
- MIC (Candida albicans [6]): > 100 µg/mL
- MIC (Candida albicans [7]): > 100 µg/mL
- MIC [8]: > 100 µg/mL

SMILES: CC(=O)N1CCN(c2ccc(OC[C@H]3CO[C@](Cn4ccnc4)(c4ccc(Cl)cc4Cl)O3)cc2)CC1 [KETOCONAZOLE]
- Efficacy (Mus musculus [9]): 100%
- Efficacy (Mus musculus [10]): 100%
- MSIC (Candida albicans [11]): <0.05 µg/mL
- MIC (Candida albicans [12]): > 100 µg/mL
- MIC (Candida albicans [13]): > 100 µg/mL
- MSIC (Candida albicans [14]): 0.19 µg/mL
- MSIC (Candida tropicalis [15]): 6.25 µg/mL
- MSIC (Candida albicans [16]): 0.39 µg/mL
- MIC (Pichia kudriavzevii [17]): > 100 µg/mL
- MSIC (Candida albicans [18]): <0.05 µg/mL
- MSIC (Candida albicans [19]): <0.05 µg/mL
- MIC [20]: > 100 µg/mL
- MIC (Candida albicans [21]): 100 µg/mL (≈ 188 µM)
- MSIC (Candida albicans [22]): 0.19 µg/mL
- MIC (Candida albicans [23]): > 100 µg/mL
- MSIC [24]: 0.19 µg/mL
- MIC (Candida tropicalis [25]): > 100 µg/mL
- MIC (Candida albicans [26]): > 100 µg/mL
- Efficacy (Mus musculus [27]): 100%
- Efficacy (Rattus norvegicus [28]): 73%
- Efficacy (Rattus norvegicus [29]): 100%
- Efficacy (Rattus norvegicus [30]): 100%
- MSIC (Pichia kudriavzevii [31]): 0.78 µg/mL
- MIC (Candida albicans [32]): > 100 µg/mL
- MIC (Candida albicans [33]): 100 µg/mL (≈ 188 µM)
- MSIC (Candida albicans [34]): <0.05 µg/mL
